Key:
[1] = system: Trypanosoma brucei rhodesiense; assay: Antitrypanosomal activity against bloodstream form of Trypanosoma brucei rhodesiense STIB 900 after 70 hrs by alamar blue assay; type: functional, organism-based; settings: STIB 900, 70 h
Method in brief: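 T. b. rhodesiense STIB 900 bloodstream forms were grown at 37 °C in humidified 5% CO2 in MEM with Earle's salts plus 0.2 mM 2-mercaptoethanol, 1 mM sodium pyruvate, 0.5 mM hypoxanthine and 15% heat-inactivated horse serum. Serial threefold dilutions were tested with Alamar Blue read-out (ex 536/em 588 nm). IC50 was taken from sigmoidal growth-inhibition curves over at least three independent repeats (mean ± SEM).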

[2] = Selectivity index, ratio of IC50 for rat L6 cells to IC50 for Trypanosoma brucei rhodesiense STIB 900; type: toxicity, cell-based; settings: read-out: Ratio IC50
Method in brief: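 SI was calculated as IC50 in L6 cells divided by IC50 against T. b. rhodesiense, with both values from the Alamar Blue assays.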

L6 = assay: Cytotoxicity against rat L6 cells after 70 hrs by alamar blue assay; type: cell-based; settings: L6, 70 h
Method in brief: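 Rat skeletal myoblasts (L6) were kept in RPMI 1640 with L-glutamine, 5.95 g/L HEPES, 2 g/L NaHCO3 and 10% FBS at 37 °C in 5% CO2, seeded at 4000 cells/well, then given fresh medium 24 h later with or without serial threefold drug dilutions. Podophyllotoxin served as reference. After 70 h, Alamar Blue was added for 2 h more and read at ex 536/em 588 nm. IC50 came from sigmoidal curves, ≥3 independent repeats.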

| SMILES | IC50 [1] [nM] | selectivity ratio [2] | IC50 (L6) [nM] |
| --- | --- | --- | --- |
| C=C(COC(C)=O)C(=O)O[C@H]1CC(=C)[C@@H]2C[C@H](OC(C)=O)C(=C)[C@@H]2[C@H]2OC(=O)C(=C)[C@@H]21 | 2130 | 2.3 | 4940 |
| C=C1C(=O)O[C@@H]2[C@H]3C(=C)[C@@H](OCOC)C[C@H]3C(=C)C[C@H](O)[C@@H]12 | 2210 | 0.4 | 860 |
| C=C(CO)C(=O)O[C@H]1CC(=C)[C@@H]2C[C@H](O)C(=C)[C@@H]2[C@H]2OC(=O)C(=C)[C@@H]21 [CYNAROPICRIN] | 280 | 7.8 | 2190 |
| C=C1C(=O)O[C@@H]2[C@H]3C(=C)[C@@H](O)C[C@H]3C(=C)C[C@H](O)[C@@H]12 [DESACYLCYNAROPICRIN] | 4920 | 1 | 4940 |

More lines, in order of falling IC50 [1], values ahead:

| IC50 [1] [nM] | SMILES | selectivity ratio [2] | IC50 (L6) [nM] |
| --- | --- | --- | --- |
| 1860 | C=C(COC(C)=O)C(=O)O[C@H]1CC(=C)[C@@H]2C[C@H](O)C(=C)[C@@H]2[C@H]2OC(=O)C(=C)[C@@H]21 | 3.4 | 6390 |
| 480 | C=C(COCOC)C(=O)O[C@H]1CC(=C)[C@@H]2C[C@H](OCOC)C(=C)[C@@H]2[C@H]2OC(=O)C(=C)[C@@H]21 | 0.4 | 170 |
| 340 | C=C(C)C(=O)O[C@H]1CC(=C)[C@@H]2C[C@H](OCOC)C(=C)[C@@H]2[C@H]2OC(=O)C(=C)[C@@H]21 | 0.9 | 300 |
| 170 | C=C(C)C(=O)O[C@H]1CC(=C)[C@@H]2C[C@H](O)C(=C)[C@@H]2[C@H]2OC(=O)C(=C)[C@@H]21 [AGUERIN B] | 1.9 | 330 |
